Columns and labels:
[1] = tested on: HeLa; assay: Competitive inhibition of [3H]LTC4 uptake by MRP1 expressing HeLa-T5 cell membranes; type: functional, Homo sapiens
[2] = Selectivity ratio of average EC50 values was calculated in HL60/ADR cell line and HL60/Vinc cell line; type: functional, HL-60
Procedure, shortened: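 Resistance reversal in MRP1-overexpressing HL60/Adr and P-gp-overexpressing HL60/Vinc cells. Modulator EC50 is the concentration-dependent enhancement of the antiproliferative response to an IC20 concentration of doxorubicin. Cell number is read by alamarBlue reduction. Ratio is the average EC50 in HL60/Vinc divided by the average EC50 in HL60/Adr.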

[3] = molecular target: MRP1 (ABCC1, Homo sapiens); assay: In vitro for its inhibitory activity against MRP1-transfected HeLa-T5 cell line in the presence of doxorubicin

EC50 [1] [nM]	EC50 [3] [nM]	SMILES	Ratio [2]
4400	–	COc1cc(OCCc2cccc(-n3c(=O)c4c(C)onc4c4c(Cl)cccc43)c2)cc(OC)c1OC	14
1800	–	COc1cc(NC(=O)Cc2cccc(-n3c(=O)c4c(C)onc4c4c(Cl)cccc43)c2)cc(OC)c1OC	–
–	> 10000	Cc1onc2c1c(=O)n(-c1cccc(CC(=O)Nc3ccc(C(F)(F)F)cc3)c1)c1cccc(Cl)c21	–
–	2300	Cc1onc2c1c(=O)n(-c1cccc(CC(=O)Nc3ccccc3)c1)c1cccc(Cl)c21	–
1700	1300	COc1cc(NC(=O)Cc2cccc(-n3c(=O)c4c(C)onc4c4c(Cl)cccc43)c2)cc(OC)c1O	14
–	1130	COc1cc(C(=O)NCc2cccc(-n3c(=O)c4c(C)onc4c4c(Cl)cccc43)c2)cc(OC)c1OC	–
–	4900	Cc1onc2c1c(=O)n(-c1cccc(CC(=O)Nc3ccc(C#N)cc3)c1)c1cccc(Cl)c21	–
4200	–	COc1cc(N(C)C(=O)Cc2cccc(-n3c(=O)c4c(C)onc4c4c(Cl)cccc43)c2)cc(OC)c1OC	4
–	3700	Cc1ccc(NC(=O)Cc2cccc(-n3c(=O)c4c(C)onc4c4c(Cl)cccc43)c2)cc1	–

— ChEMBL document CHEMBL1135242, “Tricyclic isoxazoles are novel inhibitors of the multidrug resistance protein (MRP1)” (Bioorg Med Chem Lett, 2002)
